The results in this text go back to ChEMBL document CHEMBL1773037, “Evaluation of superior BACE1 cleavage sequences containing unnatural amino acids” (Bioorg Med Chem, 2011).

Test [1] addresses Beta-secretase 1 (Homo sapiens) (UniProt P56817). Description: Activity of recombinant BACE assessed as substrate cleavage after 1 hr by HPLC analysis.
The target is the same in test [2]. Kind of test: Activity of recombinant BACE assessed as retention time of substrate by HPLC method.
The target is the same in test [3]. Kind of test: Activity of recombinant BACE assessed as retention time of C-terminal fragment by HPLC method.
The target is the same in test [4]. Description: Activity of recombinant BACE assessed as retention time of N-terminal fragment by HPLC method.
For test [5] the target is unchanged. Description: Activity of recombinant BACE assessed as substrate cleavage upto 3 hrs by HPLC analysis. The method, boiled down:
(§1)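 Individually synthesized, purified substrates at 300 µM in 40 mM AcONa buffer, pH 4.5, 37 °C. rBACE1 used at 60 nM (P1, P4 substrates), 30 nM (P2, P3 substrates) or 10 nM (P1' substrates and the dodecapeptide). Aliquots taken at 0, 1 and 3 h, quenched with 7 M GuHCl, and the decrease in each substrate peak monitored by HPLC.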

Test [6] has the same target. Description: Activity of recombinant BACE assessed as substrate cleavage at 300 uM after 3 hrs by HPLC analysis. In a few lines:
as §1

Active and inactive are the calls of the source. The calls are words filed in the database; no cut-off is given here. Non-standard residues stand in square brackets, D forms with d. Residues, ends and D or L forms follow the SMILES beside them. 2Thi = N[C@@H](Cc1cccs1)C(=O)O; Cit = NC(=O)NCCC[C@H](N)C(=O)O; Phg = N[C@H](C(=O)O)c1ccccc1; Nva = CCC[C@H](N)C(=O)O

Sequence of Beta-secretase 1 (Homo sapiens) (P56817 whole entry): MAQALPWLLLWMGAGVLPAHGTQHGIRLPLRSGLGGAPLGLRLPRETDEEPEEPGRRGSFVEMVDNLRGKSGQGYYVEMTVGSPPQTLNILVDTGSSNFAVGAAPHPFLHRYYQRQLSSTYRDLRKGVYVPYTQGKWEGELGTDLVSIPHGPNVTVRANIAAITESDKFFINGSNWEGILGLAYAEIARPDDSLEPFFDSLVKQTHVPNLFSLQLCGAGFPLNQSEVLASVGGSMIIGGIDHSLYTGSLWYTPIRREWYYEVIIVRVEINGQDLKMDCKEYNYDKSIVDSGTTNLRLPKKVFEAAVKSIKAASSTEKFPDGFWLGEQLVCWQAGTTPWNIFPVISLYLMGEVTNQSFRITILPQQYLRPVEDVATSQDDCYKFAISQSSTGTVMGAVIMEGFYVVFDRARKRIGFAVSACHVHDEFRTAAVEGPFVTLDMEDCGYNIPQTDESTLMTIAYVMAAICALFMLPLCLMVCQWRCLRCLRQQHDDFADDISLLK

Take `CC[C@H](C)[C@H](N)C(=O)N[C@@H](CCCCN)C(=O)N[C@H](C(=O)N[C@@H](CCC(=O)O)C(=O)N[C@@H](CCC(=O)O)C(=O)N[C@H](C(=O)N[C@@H](CO)C(=O)N[C@@H](CCC(=O)O)C(=O)N[C@H](C(=O)N[C@@H](CC(N)=O)C(=O)N[C@@H](CC(C)C)C(=O)N[C@@H](CC(=O)O)C(=O)N[C@@H](C)C(=O)N[C@@H](CCC(=O)O)C(=O)N[C@@H](Cc1ccccc1)C(=O)N[C@@H](CCCNC(=N)N)C(=O)N[C@@H](Cc1cnc[nH]1)C(=O)N[C@@H](CC(=O)O)C(=O)N[C@@H](CO)C(=O)NCC(N)=O)C(C)C)[C@@H](C)CC)[C@@H](C)O`: the Activity in test [1] stood at 20%. For the same compound, the retention time came to 0.297 h in test [2], 0.082 h in test [3] and 0.289 h in test [4].
Turning to `CCC[C@H](NC(=O)[C@H](Cc1cccs1)NC(=O)[C@H](Cc1cccs1)NC(=O)[C@@H](NC(=O)[C@H](CCC(=O)O)NC(=O)[C@H](CO)NC(=O)[C@@H](N)[C@@H](C)CC)[C@@H](C)CC)C(=O)N[C@@H](C)C(=O)N[C@@H](CCC(=O)O)C(=O)N[C@@H](Cc1ccccc1)C(=O)N[C@@H](CCCNC(=N)N)C(=O)N[C@@H](Cc1cnc[nH]1)C(N)=O` (H-ISEI[2Thi][2Thi][Nva]AEFRH-NH2), the retention time in test [2] was determined as 0.658 h. Also, the Activity in test [5] turned out to be 90%.
For the compound `CC[C@H](C)[C@H](N)C(=O)N[C@@H](CO)C(=O)N[C@@H](CCC(=O)O)C(=O)N[C@H](C(=O)N[C@@H](CC(N)=O)C(=O)N[C@@H](CC(C)C)C(=O)N[C@@H](CC(=O)O)C(=O)N[C@@H](C)C(=O)N[C@@H](CCC(=O)O)C(=O)N[C@@H](Cc1ccccc1)C(=O)N[C@@H](CCCNC(=N)N)C(=O)N[C@@H](Cc1cnc[nH]1)C(N)=O)C(C)C` (H-ISEVNLDAEFRH-NH2), the retention time is 0.487 h in test [2], 0.217 h in test [3] and 0.429 h in test [4]. Also, the Activity in test [5] stood at 10%; in test [6] it was 50%.
As for `CC[C@H](C)[C@H](N)C(=O)N[C@@H](CO)C(=O)N[C@@H](CCC(=O)O)C(=O)N[C@H](C(=O)N[C@@H](CC(N)=O)C(=O)N[C@@H](Cc1cccs1)C(=O)N[C@@H](CC(=O)O)C(=O)N[C@@H](C)C(=O)N[C@@H](CCC(=O)O)C(=O)N[C@@H](Cc1ccccc1)C(=O)N[C@@H](CCCNC(=N)N)C(=O)N[C@@H](Cc1cnc[nH]1)C(N)=O)C(C)C` (H-ISEVN[2Thi]DAEFRH-NH2), the figures for the retention time in test [2], in test [3] and in test [4] were 0.483 h, 0.217 h and 0.429 h, respectively. The Activity in test [6] amounted to 70%.
As for `CC[C@H](C)[C@H](N)C(=O)N[C@@H](CO)C(=O)N[C@@H](CCC(=O)O)C(=O)N[C@H](C(=O)N[C@@H](CC(N)=O)C(=O)N[C@@H](CCCNC(N)=O)C(=O)N[C@@H](CC(=O)O)C(=O)N[C@@H](C)C(=O)N[C@@H](CCC(=O)O)C(=O)N[C@@H](Cc1ccccc1)C(=O)N[C@@H](CCCNC(=N)N)C(=O)N[C@@H](Cc1cnc[nH]1)C(N)=O)C(C)C` (H-ISEVN[Cit]DAEFRH-NH2), the retention time turned out to be 0.344 h in test [2] and 0.217 h in test [3]. The outcome in test [6] was Active.
Consider `CCC[C@H](NC(=O)[C@H](CC(N)=O)NC(=O)[C@@H](NC(=O)[C@H](CCC(=O)O)NC(=O)[C@H](CO)NC(=O)[C@@H](N)[C@@H](C)CC)C(C)C)C(=O)N[C@@H](CC(=O)O)C(=O)N[C@@H](C)C(=O)N[C@@H](CCC(=O)O)C(=O)N[C@@H](Cc1ccccc1)C(=O)N[C@@H](CCCNC(=N)N)C(=O)N[C@@H](Cc1cnc[nH]1)C(N)=O` (H-ISEVN[Nva]DAEFRH-NH2), for which the figures for the retention time in test [2] and in test [3] were 0.45 h and 0.217 h, respectively. Besides, in test [6], the outcome was Active.
On to `CC[C@H](C)[C@H](N)C(=O)N[C@@H](CO)C(=O)N[C@@H](CCC(=O)O)C(=O)N[C@H](C(=O)N[C@@H](CC(N)=O)C(=O)N[C@H](C(=O)N[C@@H](CC(=O)O)C(=O)N[C@@H](C)C(=O)N[C@@H](CCC(=O)O)C(=O)N[C@@H](Cc1ccccc1)C(=O)N[C@@H](CCCNC(=N)N)C(=O)N[C@@H](Cc1cnc[nH]1)C(N)=O)c1ccccc1)C(C)C` (H-ISEVN[Phg]DAEFRH-NH2), for which the results for the retention time in test [2] and in test [3] were 0.459 h and 0.217 h, respectively. In addition, the outcome in test [6] was Active.
